From ChEMBL document CHEMBL3286317, “Synthesis and biological evaluation of a unique heparin mimetic hexasaccharide for structure-activity relationship studies” (J Med Chem, 2014) come the findings set out here.

Assay [1] concerns the target T1, Bone morphogenetic protein 2 (Homo sapiens, UniProt P12643).
T1 sequence (P12643 whole entry): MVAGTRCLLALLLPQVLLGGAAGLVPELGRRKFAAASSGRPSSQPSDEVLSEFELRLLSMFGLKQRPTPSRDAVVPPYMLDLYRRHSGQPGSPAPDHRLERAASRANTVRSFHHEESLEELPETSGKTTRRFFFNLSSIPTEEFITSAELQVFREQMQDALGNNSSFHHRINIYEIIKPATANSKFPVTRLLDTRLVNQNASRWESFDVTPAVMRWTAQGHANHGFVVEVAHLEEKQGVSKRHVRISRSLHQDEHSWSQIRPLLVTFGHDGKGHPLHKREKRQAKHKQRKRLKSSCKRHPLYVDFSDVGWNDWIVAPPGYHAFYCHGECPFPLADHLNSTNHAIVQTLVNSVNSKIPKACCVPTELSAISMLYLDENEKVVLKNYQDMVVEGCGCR
Put plainly: Binding affinity to human recombinant BMP2 by surface plasmon resonance assay. Put shortly: (§1)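 Biotinylated low-molecular-weight heparin was captured on a neutravidin surface. Protein at varying concentrations was mixed with a hexasaccharide dilution series and injected. Free protein was read from a quadratic slope-vs-concentration standard curve. KD = [P_free][H_total]/[P_bound], averaged over three hexasaccharide concentrations.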

In assay [2] the target is T2, C-X-C motif chemokine 2 (Homo sapiens, UniProt P19875).
T2 sequence (P19875 whole entry): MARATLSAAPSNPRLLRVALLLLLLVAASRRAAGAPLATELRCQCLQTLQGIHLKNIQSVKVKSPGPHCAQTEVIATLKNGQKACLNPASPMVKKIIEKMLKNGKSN
Put plainly: Binding affinity to human recombinant CXCL2 by surface plasmon resonance assay. A digest of the protocol:
as §1
In general terms: Surface plasmon resonance follows binding to a sensor surface in real time, without labels.

Assay [3] has as its target T3, P-selectin/P-selectin glycoprotein ligand 1 (Homo sapiens, UniProt P16109+Q14242).
T3 sequence (Q14242 whole entry): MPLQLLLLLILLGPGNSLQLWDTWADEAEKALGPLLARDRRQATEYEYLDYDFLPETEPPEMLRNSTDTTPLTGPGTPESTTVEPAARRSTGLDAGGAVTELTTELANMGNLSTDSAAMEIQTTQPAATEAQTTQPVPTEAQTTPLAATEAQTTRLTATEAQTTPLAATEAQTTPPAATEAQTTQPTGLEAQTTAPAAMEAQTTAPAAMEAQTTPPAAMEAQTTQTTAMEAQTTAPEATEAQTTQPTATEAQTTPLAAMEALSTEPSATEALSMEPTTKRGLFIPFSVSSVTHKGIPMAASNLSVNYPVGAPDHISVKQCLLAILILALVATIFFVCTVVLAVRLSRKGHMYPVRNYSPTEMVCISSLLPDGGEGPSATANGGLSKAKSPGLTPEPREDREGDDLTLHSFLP
T3 sequence (P16109 whole entry): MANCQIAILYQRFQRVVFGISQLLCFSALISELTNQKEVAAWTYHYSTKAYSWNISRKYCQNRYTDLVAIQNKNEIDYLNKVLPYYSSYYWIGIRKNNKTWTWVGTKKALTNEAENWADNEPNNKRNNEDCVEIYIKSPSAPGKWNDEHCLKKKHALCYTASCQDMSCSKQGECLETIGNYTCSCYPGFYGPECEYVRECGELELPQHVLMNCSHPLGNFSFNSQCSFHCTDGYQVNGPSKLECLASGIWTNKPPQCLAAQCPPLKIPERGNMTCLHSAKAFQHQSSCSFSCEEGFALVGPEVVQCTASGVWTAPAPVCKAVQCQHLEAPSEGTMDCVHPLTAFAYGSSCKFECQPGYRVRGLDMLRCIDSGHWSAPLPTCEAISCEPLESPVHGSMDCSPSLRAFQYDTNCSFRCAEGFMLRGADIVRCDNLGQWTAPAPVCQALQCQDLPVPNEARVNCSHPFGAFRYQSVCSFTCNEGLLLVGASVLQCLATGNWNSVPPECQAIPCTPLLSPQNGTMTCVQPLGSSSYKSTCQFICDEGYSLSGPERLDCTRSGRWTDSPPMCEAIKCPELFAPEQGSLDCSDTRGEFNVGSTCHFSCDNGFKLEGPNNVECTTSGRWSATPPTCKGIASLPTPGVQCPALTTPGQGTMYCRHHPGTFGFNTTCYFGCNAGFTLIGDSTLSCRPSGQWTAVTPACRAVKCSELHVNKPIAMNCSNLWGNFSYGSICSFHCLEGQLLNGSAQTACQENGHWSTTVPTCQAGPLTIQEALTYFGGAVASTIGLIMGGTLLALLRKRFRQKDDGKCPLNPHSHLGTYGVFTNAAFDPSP
Put plainly: Inhibition of PSEL/PSGL1 (unknown origin) interaction. Type of assay: protein assay. Put shortly:
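Hexasaccharide dilution series mixed with 50 nM PSEL and passed over a PSGL1-Fc-coated SPR surface. Equilibrium response was measured. IC50 came from nonlinear regression of response vs concentration, and Ki from the Cheng–Prusoff equation.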

In assay [4] the target is Sonic hedgehog protein (Homo sapiens, UniProt Q15465). In words: Binding affinity to human recombinant Shh by surface plasmon resonance assay. A digest of the protocol:
as §1

For assay [5], the target named is T4, Vascular endothelial growth factor A, long form (Homo sapiens, UniProt P15692).
T4 sequence (P15692 whole entry): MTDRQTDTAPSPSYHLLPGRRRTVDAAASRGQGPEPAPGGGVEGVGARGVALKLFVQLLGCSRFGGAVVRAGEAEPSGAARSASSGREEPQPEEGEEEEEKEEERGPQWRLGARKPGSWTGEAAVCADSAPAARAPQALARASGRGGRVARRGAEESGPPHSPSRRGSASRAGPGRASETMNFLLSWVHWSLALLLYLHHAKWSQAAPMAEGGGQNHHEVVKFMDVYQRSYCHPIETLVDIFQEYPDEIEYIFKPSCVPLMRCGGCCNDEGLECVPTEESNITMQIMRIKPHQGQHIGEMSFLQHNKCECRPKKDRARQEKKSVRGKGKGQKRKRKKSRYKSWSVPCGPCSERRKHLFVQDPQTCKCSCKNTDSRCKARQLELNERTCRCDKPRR
Put plainly: Binding affinity to human recombinant VEGF165 by surface plasmon resonance assay. A digest of the protocol:
as §1

Assay [6] has as its target T5, Fibroblast growth factor 2 (Homo sapiens, UniProt P09038). Put plainly: Binding affinity to human recombinant FGF2 by surface plasmon resonance assay. Put shortly: as §1
Assay [7] deals with T5, Fibroblast growth factor 2. Put plainly: Binding affinity to human recombinant FGF2 at 780 uM by STD-NMR analysis.
Assay [8] addresses T6, Bone morphogenetic protein 4 (Homo sapiens, UniProt P12644).
T6 sequence (P12644 whole entry): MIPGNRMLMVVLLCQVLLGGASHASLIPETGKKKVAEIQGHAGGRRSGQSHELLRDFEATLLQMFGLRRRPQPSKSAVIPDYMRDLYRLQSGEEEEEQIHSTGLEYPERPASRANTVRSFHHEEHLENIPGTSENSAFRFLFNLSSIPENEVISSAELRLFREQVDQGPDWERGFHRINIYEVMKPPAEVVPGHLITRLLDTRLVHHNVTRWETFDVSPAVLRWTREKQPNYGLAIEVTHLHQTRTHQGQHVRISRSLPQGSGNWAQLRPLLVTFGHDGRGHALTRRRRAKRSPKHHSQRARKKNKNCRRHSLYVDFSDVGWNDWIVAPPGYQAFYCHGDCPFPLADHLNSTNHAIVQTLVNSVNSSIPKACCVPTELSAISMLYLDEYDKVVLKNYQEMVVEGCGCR
In words: Binding affinity to human recombinant BMP4 by surface plasmon resonance assay. A digest of the protocol:
as §1

Calls of active or inactive are those of the source. The rule behind the calls is not given here.

Chain of Sonic hedgehog protein (Q15465 24-197 limits assumed): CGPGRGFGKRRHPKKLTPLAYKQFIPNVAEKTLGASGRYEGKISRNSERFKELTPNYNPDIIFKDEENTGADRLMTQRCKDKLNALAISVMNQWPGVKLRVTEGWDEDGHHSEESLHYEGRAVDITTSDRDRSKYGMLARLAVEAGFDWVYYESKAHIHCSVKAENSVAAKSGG
T5 sequence (P09038 143-288 limits assumed): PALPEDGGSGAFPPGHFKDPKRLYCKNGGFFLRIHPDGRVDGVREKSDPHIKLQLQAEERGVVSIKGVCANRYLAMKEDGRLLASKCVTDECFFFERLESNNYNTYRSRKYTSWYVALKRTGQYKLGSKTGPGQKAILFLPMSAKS

Consider `CCCCCO[C@H]1O[C@H](COS(=O)(=O)O)[C@@H](O[C@@H]2O[C@@H](C(=O)O)[C@@H](O[C@H]3O[C@H](COS(=O)(=O)O)[C@@H](O[C@@H]4O[C@@H](C(=O)O)[C@@H](O[C@H]5O[C@H](COS(=O)(=O)O)[C@@H](O[C@@H]6O[C@@H](C(=O)O)[C@@H](O)[C@H](O)[C@H]6OS(=O)(=O)O)[C@H](O)[C@H]5NC(C)=O)[C@H](O)[C@H]4OS(=O)(=O)O)[C@H](O)[C@H]3NC(C)=O)[C@H](O)[C@H]2OS(=O)(=O)O)[C@H](O)[C@H]1NC(C)=O`, for which the Kd – broadly, a measure of binding affinity in units of concentration – in assay [1] was 24 µM; in assay [2] it was 250 mM; in assay [4], 27 µM; in assay [5], 66 µM; in assay [6], 25 mM; in assay [8], 250 mM. Besides, the affinity in assay [3], expressed as Ki, was 250 µM. For the same molecule, in assay [7], the result was Active.
`CCCCCO[C@H]1O[C@H](COS(=O)(=O)O)[C@@H](O[C@@H]2O[C@@H](C(=O)O)[C@@H](O[C@H]3O[C@H](COS(=O)(=O)O)[C@@H](O[C@@H]4O[C@@H](C(=O)O)[C@@H](O[C@H]5O[C@H](COS(=O)(=O)O)[C@@H](O[C@@H]6O[C@@H](C(=O)O)[C@@H](O)[C@H](O)[C@H]6OS(=O)(=O)O)[C@H](O)[C@H]5NC(C)=O)[C@H](O)[C@H]4OS(=O)(=O)O)[C@H](O)[C@H]3NS(=O)(=O)O)[C@H](O)[C@H]2O)[C@H](O)[C@H]1NC(C)=O`: the dissociation constant (Kd) was 34 µM in assay [1]; 250 mM in assay [2]; 23 µM in assay [4]; 14 µM in assay [5]; 25 mM in assay [6]; 250 mM in assay [8]. Also, the affinity in assay [3], expressed as Ki, was 96 µM. Besides, the outcome in assay [7] was Active.
As for `NCCCCCO[C@H]1O[C@H](CO)[C@@H](O[C@@H]2O[C@@H](C(=O)O)[C@@H](O[C@H]3O[C@H](CO)[C@@H](O[C@@H]4O[C@@H](C(=O)O)[C@@H](O[C@H]5O[C@H](CO)[C@@H](O[C@@H]6O[C@@H](C(=O)O)[C@@H](O)[C@H](O)[C@H]6OS(=O)(=O)O)[C@H](O)[C@H]5NS(=O)(=O)O)[C@H](O)[C@H]4OS(=O)(=O)O)[C@H](O)[C@H]3NS(=O)(=O)O)[C@H](O)[C@H]2OS(=O)(=O)O)[C@H](O)[C@H]1NS(=O)(=O)O`, the Kd in assay [1] was found to be 46 µM; in assay [2] it was 250 mM; in assay [4], 122 µM; in assay [5] it was 86 µM; in assay [6], 0.001 mM; in assay [8], 250 mM. Also, in assay [3], affinity was put at a Ki of 358 µM. Also, the result in assay [7] was Active.
